Laboratory results published in ChEMBL document CHEMBL3808357, “Discovery of N-(3-((1-Isonicotinoylpiperidin-4-yl)oxy)-4-methylphenyl)-3-(trifluoromethyl)benzamide (CHMFL-KIT-110) as a Selective, Potent, and Orally Available Type II c-KIT Kinase Inhibitor for Gastrointestinal Stromal Tumors (GISTs)” (J Med Chem, 2016).
Active and inactive are the calls of the source. The rule behind the calls is not given here.

Tests used:
[1] = tested on: Mast/stem cell growth factor receptor Kit (Homo sapiens), P10721 [D816V]; assay: Inhibition of Tel-fused cKIT D816V mutant (unknown origin) transfected in mouse BAF3 cells assessed as decrease in cell proliferation after 72 hrs by celltiter-glo/CCK8 assay; assay type: cell-based
Summary of the method: (§1)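 Stable BaF3 lines made by retroviral transduction with mutagenized TEL-KIT MSCV vectors, puromycin selection 48 h, then gradual IL-3 withdrawal until IL-3-independent; grown in RPMI 1640 with 10% FBS. Cells at 1 to 3 × 10⁴ cells/mL exposed to a concentration series for 72 h; viability read by CellTiter-Glo luminescence or CCK-8 absorbance (450/655 nm); GI50 from triplicate testing.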

[2] = tested on: GISTT1; assay: Induction of apoptosis in human GISTT1 cells assessed as caspase 3 cleavage up to 3 uM after 48 hrs by Western blot analysis; assay type: functional, cell-based
[3] = Tmax in Sprague-Dawley rat plasma at 1 mg/kg, iv; assay type: ADME, organism-based
Summary of the method: (§2)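 Male Sprague–Dawley rats, 8 weeks old, six in total, fasted overnight; compound dissolved in 5% DMSO/40% PEG400/55% saline (1 mg/mL dosing solution), given iv or orally. About 0.2 mL jugular blood taken with heparin at 1 min–8 h (iv) or 5 min–24 h (oral); plasma separated at 2–8 °C and stored at −80 °C before analysis.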

[4] = molecular target: Epithelial discoidin domain-containing receptor 1 (Homo sapiens, UniProt Q08345); assay: Inhibition of human wild type partial length DDR1 expressed in bacterial expression system assessed as residual activity at 1 uM by KinomeScan method
Summary of the method: (§3)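 KinomeScan competitive binding panel of 468 kinases and mutants, compound tested at 1 μM; read-out is percent activity remaining (binding relative to control).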

[5] = tested on: GIST48B; assay: Induction of apoptosis in human GIST48B cells assessed as caspase 3 cleavage up to 3 uM after 72 hrs by Western blot analysis; assay type: functional, cell-based
[6] = molecular target: T1, Macrophage colony-stimulating factor 1 receptor (Homo sapiens, UniProt P07333); assay: Inhibition of human wild type partial length CSF1R expressed in bacterial expression system assessed as residual activity at 1 uM by KinomeScan method; summary of the method: as §3
[7] = Half life in Sprague-Dawley rat plasma at 1 mg/kg, iv; assay type: ADME, organism-based
Summary of the method: (§4)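 Male Sprague-Dawley rats, 8 weeks old, fasted overnight, dosed iv or orally. Formulation was 5% DMSO/40% PEG400/55% saline at 1 mg/mL. Blood (~0.2 mL) was drawn from the jugular vein into heparin. Sampling: iv at 1 min to 8 h; oral at 5 min to 24 h. Plasma was separated by centrifugation at 2−8 °C and stored at −80 °C.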

[8] = molecular target: Mast/stem cell growth factor receptor Kit (Homo sapiens) (UniProt P10721); assay: Inhibition of cKIT in human GIST48B cells assessed as suppression of AKT phosphorylation at S473 up to 10 uM after 2 hrs by Western blot analysis; assay type: cell-based
[9] = molecular target: Mast/stem cell growth factor receptor Kit (Homo sapiens) (UniProt P10721); assay: Inhibition of cKIT in human GIST882 cells assessed as suppression of ERK phosphorylation at T202/Y204 up to 10 uM after 2 hrs by Western blot analysis; assay type: cell-based
[10] = tested on: K562; assay: Antiproliferative activity against BCR-ABL dependent human K562 cells assessed as reduction in cell viability after 72 hrs by celltiter-glo/CCK8 assay; assay type: functional; details: K562, 72 h
Summary of the method: (§5)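 Cells were seeded at 1 to 3 × 10⁴ cells/mL with serial compound concentrations and incubated 72 h at 37 °C, 5% CO₂. Viability was read by CellTiter-Glo luminescence or CCK-8 absorbance (450/655 nm). GI50 values are from triplicate testing. GIST-T1 and CHO were grown in DMEM/10% FBS; GIST-882, GIST-48B and MV4-11 in IMDM/10% FBS; other lines in RPMI 1640/10% FBS.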

[11] = Antiproliferative activity against human HL60 cells assessed as reduction in cell viability after 72 hrs by celltiter-glo/CCK8 assay; assay type: functional; details: HL-60, 72 h; summary of the method: as §5
[12] = molecular target: Mast/stem cell growth factor receptor Kit (Homo sapiens) (UniProt P10721); assay: Inhibition of cKIT autophosphorylation at Y719 in human GIST48B cells up to 10 uM after 2 hrs by Western blot analysis; assay type: cell-based
[13] = Apparent clearance in Sprague-Dawley rat plasma at 10 mg/kg, po; assay type: ADME, organism-based; details: read-out: CL(app) (converted); summary of the method: as §4
[14] = tested on: GISTT1; assay: Induction of apoptosis in human GISTT1 cells assessed as PARP cleavage up to 3 uM after 48 hrs by Western blot analysis; assay type: functional, cell-based
[15] = molecular target: Mast/stem cell growth factor receptor Kit (Homo sapiens) (UniProt P10721); assay: Inhibition of cKIT in human GIST882 cells assessed as suppression of STAT5 phosphorylation at Y694 up to 10 uM after 2 hrs by Western blot analysis; assay type: cell-based
[16] = Tmax in Sprague-Dawley rat plasma at 10 mg/kg, po; assay type: ADME, organism-based; summary of the method: as §2
[17] = molecular target: Platelet-derived growth factor receptor beta (Homo sapiens, UniProt P09619); assay: Inhibition of human wild type partial length PDGFRbeta expressed in bacterial expression system assessed as residual activity at 1 uM by KinomeScan method; summary of the method: as §3
[18] = Cmax in Sprague-Dawley rat plasma at 10 mg/kg, po; assay type: ADME, organism-based; set-up: dose 10 mg/kg, route oral; summary of the method: as §4
[19] = Cell cycle arrest in human GIST48B cells at 0.3 to 3 uM after 24 hrs by propidium iodide/RNase staining based flow cytometric analysis; assay type: functional
Summary of the method: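 Cells were then fixed in 70% cold ethanol at −20 °C overnight, stained with PI/RNase buffer and analysed by flow cytometry.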

[20] = molecular target: Mast/stem cell growth factor receptor Kit (Homo sapiens) (UniProt P10721); assay: Inhibition of Tel-fused cKIT (unknown origin) transfected in mouse BAF3 cells assessed as decrease in cell proliferation after 72 hrs by celltiter-glo/CCK8 assay; assay type: cell-based; summary of the method: as §5
[21] = molecular target: Mast/stem cell growth factor receptor Kit (Homo sapiens) (UniProt P10721); assay: Inhibition of cKIT autophosphorylation at Y703 in human GIST882 cells up to 10 uM after 2 hrs by Western blot analysis; assay type: cell-based
[22] = molecular target: Mast/stem cell growth factor receptor Kit (Homo sapiens) (UniProt P10721); assay: Inhibition of cKIT autophosphorylation at Y823 in human GISTT1 cells up to 10 uM after 2 hrs by Western blot analysis; assay type: cell-based
[23] = molecular target: Mast/stem cell growth factor receptor Kit (Homo sapiens) (UniProt P10721); assay: Inhibition of cKIT in human GISTT1 cells assessed as suppression of AKT phosphorylation at S473 up to 10 uM after 2 hrs by Western blot analysis; assay type: cell-based
[24] = AUC(0 to infinity) in Sprague-Dawley rat plasma at 1 mg/kg, iv; assay type: ADME, organism-based; set-up: dose 1 mg/kg, time infinity, route intravenous; summary of the method: as §4
[25] = molecular target: T1, Macrophage colony-stimulating factor 1 receptor; assay: Inhibition of His-tagged recombinant human CSF1R expressed in baculovirus expression system after 1 hr by Z-lyte assay
[26] = AUC(0 to infinity) in Sprague-Dawley rat plasma at 10 mg/kg, po; assay type: ADME, organism-based; set-up: dose 10 mg/kg, time infinity, route oral; summary of the method: as §4
[27] = Antiproliferative activity against cKIT dependent human GIST882 cells assessed as reduction in cell viability after 72 hrs by celltiter-glo/CCK8 assay; assay type: functional; details: GIST882, 72 h; summary of the method: as §5
[28] = molecular target: Mast/stem cell growth factor receptor Kit (Homo sapiens) (UniProt P10721); assay: Inhibition of cKIT in human GIST882 cells assessed as suppression of AKT phosphorylation at S473 up to 10 uM after 2 hrs by Western blot analysis; assay type: cell-based
[29] = tested on: Mast/stem cell growth factor receptor Kit (Homo sapiens), P10721 [V559D,T670I]; assay: Inhibition of Tel-fused cKIT T670I/V559D double mutant (unknown origin) transfected in mouse BAF3 cells assessed as decrease in cell proliferation after 72 hrs by celltiter-glo/CCK8 assay; assay type: cell-based; summary of the method: as §1
Sequence of Mast/stem cell growth factor receptor Kit (Homo sapiens), P10721 [V559D,T670I] (P10721 whole entry V559D/T670I, the tested form may be a part): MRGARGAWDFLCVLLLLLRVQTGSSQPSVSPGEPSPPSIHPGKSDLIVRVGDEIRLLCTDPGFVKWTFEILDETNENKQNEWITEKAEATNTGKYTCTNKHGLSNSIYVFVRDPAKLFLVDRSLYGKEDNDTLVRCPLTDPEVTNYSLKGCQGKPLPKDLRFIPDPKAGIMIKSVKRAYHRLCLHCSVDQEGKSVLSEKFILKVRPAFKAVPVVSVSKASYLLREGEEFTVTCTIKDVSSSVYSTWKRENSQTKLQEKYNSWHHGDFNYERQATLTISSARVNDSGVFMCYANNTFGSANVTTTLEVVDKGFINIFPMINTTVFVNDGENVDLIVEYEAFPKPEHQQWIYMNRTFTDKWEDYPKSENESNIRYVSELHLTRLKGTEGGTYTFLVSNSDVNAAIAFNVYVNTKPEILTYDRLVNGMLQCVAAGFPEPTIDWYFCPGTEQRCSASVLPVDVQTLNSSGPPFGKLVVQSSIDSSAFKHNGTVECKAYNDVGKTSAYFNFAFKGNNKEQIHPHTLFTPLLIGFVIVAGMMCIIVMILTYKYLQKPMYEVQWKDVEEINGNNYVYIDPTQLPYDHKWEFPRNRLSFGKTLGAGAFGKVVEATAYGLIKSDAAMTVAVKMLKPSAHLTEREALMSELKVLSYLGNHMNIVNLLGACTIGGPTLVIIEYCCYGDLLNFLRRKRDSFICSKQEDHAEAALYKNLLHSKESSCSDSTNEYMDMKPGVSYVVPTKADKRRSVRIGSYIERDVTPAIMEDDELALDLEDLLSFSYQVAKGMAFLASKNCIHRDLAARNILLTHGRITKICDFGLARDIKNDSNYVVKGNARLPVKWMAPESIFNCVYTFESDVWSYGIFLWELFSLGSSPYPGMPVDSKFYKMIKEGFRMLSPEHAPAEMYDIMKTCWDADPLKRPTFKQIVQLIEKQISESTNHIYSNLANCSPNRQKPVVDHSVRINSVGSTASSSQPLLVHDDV

Sequence of Mast/stem cell growth factor receptor Kit (Homo sapiens) (P10721 whole entry, the tested form may be a part): as the sequence (P10721 whole entry V559D/T670I, the tested form may be a part) above, with D559V, I670T counted along it
T1 sequence (P07333 whole entry): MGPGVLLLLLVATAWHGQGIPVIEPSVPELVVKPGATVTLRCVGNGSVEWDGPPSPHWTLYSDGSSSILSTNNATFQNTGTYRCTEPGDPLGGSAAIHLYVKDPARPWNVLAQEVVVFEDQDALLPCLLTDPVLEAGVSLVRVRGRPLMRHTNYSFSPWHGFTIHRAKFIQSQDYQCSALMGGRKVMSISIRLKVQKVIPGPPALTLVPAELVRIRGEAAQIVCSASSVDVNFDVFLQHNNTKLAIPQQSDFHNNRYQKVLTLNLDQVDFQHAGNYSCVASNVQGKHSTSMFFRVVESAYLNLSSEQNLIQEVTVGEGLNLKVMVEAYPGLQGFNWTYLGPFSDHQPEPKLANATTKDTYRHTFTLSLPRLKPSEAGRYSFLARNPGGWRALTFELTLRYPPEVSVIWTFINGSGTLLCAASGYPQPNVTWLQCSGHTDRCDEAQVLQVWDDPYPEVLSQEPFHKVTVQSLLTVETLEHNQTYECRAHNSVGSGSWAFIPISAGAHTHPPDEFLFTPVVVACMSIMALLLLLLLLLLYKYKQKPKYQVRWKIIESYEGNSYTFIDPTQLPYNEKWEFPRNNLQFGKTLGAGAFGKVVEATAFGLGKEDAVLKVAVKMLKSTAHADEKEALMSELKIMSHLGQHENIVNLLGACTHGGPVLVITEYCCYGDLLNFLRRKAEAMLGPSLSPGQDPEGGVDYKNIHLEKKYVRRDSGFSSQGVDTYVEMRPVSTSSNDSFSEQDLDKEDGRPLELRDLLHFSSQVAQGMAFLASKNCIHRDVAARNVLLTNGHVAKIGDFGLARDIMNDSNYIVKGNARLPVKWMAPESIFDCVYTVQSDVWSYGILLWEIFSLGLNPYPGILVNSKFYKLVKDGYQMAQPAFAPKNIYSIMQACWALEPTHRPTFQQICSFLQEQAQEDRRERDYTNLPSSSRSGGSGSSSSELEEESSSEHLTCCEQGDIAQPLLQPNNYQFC
Sequence of Mast/stem cell growth factor receptor Kit (Homo sapiens), P10721 [D816V] (P10721 whole entry D816V, the tested form may be a part): as the sequence (P10721 whole entry V559D/T670I, the tested form may be a part) above, with D559V, I670T, D816V counted along it
Sequence of Epithelial discoidin domain-containing receptor 1 (Q08345 whole entry, the tested form may be a part): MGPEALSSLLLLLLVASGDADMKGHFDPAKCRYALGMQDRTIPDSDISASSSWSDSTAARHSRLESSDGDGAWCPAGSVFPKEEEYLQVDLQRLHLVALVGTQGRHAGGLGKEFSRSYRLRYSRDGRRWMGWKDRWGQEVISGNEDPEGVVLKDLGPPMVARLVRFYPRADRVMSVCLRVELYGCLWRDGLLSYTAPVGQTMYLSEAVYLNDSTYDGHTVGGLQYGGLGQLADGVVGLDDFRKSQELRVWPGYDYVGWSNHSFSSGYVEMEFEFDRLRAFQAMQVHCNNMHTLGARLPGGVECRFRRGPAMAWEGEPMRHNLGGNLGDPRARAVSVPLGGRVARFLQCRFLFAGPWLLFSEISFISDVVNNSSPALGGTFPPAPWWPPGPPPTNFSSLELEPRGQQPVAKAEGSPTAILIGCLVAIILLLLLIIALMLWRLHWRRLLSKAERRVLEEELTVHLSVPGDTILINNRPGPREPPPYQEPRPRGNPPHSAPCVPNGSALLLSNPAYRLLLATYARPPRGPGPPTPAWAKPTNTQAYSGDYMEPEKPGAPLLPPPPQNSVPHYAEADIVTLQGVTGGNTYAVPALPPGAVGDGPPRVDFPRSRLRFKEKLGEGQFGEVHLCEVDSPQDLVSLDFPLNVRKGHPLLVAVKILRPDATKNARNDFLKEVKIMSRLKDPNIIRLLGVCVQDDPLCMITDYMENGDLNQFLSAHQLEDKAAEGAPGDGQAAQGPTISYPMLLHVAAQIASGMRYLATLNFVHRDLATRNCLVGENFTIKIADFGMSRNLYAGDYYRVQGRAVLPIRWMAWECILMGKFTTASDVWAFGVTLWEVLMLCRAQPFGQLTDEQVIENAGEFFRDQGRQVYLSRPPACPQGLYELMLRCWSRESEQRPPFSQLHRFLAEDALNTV
Sequence of Platelet-derived growth factor receptor beta (P09619 whole entry): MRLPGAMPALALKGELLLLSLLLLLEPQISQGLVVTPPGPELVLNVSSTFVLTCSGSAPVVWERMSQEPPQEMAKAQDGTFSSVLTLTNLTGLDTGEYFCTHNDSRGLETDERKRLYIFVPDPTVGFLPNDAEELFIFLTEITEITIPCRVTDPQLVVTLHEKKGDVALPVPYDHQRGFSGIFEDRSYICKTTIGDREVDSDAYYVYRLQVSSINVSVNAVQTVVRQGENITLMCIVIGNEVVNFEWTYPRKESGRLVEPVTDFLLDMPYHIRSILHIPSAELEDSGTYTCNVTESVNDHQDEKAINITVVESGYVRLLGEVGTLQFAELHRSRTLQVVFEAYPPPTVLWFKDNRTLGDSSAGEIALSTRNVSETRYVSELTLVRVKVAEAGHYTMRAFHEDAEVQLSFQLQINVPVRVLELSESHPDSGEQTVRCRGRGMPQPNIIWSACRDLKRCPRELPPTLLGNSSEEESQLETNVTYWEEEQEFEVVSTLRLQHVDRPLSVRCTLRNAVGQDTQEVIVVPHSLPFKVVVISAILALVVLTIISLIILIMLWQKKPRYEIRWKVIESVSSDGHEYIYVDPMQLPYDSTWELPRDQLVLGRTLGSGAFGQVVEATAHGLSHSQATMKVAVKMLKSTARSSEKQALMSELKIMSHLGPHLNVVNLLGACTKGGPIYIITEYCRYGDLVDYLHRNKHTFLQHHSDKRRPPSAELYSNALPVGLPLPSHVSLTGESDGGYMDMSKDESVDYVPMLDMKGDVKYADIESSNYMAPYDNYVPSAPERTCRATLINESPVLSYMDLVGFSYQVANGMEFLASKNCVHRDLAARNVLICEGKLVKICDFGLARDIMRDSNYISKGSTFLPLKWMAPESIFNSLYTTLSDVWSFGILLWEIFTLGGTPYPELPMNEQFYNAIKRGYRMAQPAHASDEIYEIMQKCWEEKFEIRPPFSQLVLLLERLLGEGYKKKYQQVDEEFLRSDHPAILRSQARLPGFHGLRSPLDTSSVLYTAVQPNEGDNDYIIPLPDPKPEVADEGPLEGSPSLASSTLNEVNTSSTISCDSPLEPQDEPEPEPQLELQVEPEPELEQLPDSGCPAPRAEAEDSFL

For `Cc1ccc(NC(=O)c2cccc(C(F)(F)F)c2)cc1OC1CCN(C(=O)c2ccncc2)CC1`, the GI50 [1] was greater than 10000 nM, the Activity [2] was “Active” and the Tmax [3] was 1.02 min. The Activity [4] was 0.15%, the Activity [5] was “inactive” and the Activity [6] was 0.6%. For the same molecule, the half-life [7] was 27.1 min, the inhibition [8] was “inactive” and the inhibition [9] was “Active”. The GI50 [10] was greater than 10000 nM, the GI50 [11] was greater than 10000 nM and the inhibition [12] was “Active”. For the same molecule, the CL/F [13] was 215 mL/min/kg, the Activity [14] was “Active” and the inhibition [15] was “Active”. It also gave a Tmax [16] of 30 min, an Activity [17] of 0.2% and a Cmax [18] of 125 ng/mL. For the same molecule, the Activity [19] was “inactive”, the GI50 [20] was 190 nM and the inhibition [21] was “Active”. The inhibition [22] was “Active”, the inhibition [23] was “Active” and the AUC(0-inf) [24] was 202 ng·h/mL. The IC50 [25] was 133 nM, the AUC(0-inf) [26] was 780 ng·h/mL and the GI50 [27] was 43 nM. The inhibition [28] was “Active” and the GI50 [29] was 5310 nM.
